# Active and inactive are the calls of the source. The rule behind the calls is not given here.
# How the values were obtained:
# [1] = system: A549; experiment: Induction of apoptosis in TNFalpha-stimulated human A549 cells assessed as PARP cleavage at 5 and 10 uM pre-treated for 24 hrs before TNFalpha addition in presence of RXRalpha siRNA by immunoblotting method; assay type: functional, cell-based
# How it was run: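 A549 cells were transfected with RXRα siRNA or control siRNA for 48 h. They were then treated with compound for 24 h, followed by TNFα (20 ng/mL) for 30 min. Lysates were analyzed by Western blot for AKT activation and PARP cleavage.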
# [2] = target: T1, Glucocorticoid receptor (Homo sapiens) (UniProt P04150); experiment: Antagonist activity against GRalpha ligand binding domain (unknown origin) expressed in human MCF7 cells assessed as inhibition of dexamethasone-induced receptor transactivation at 10 uM after 18 hrs by luciferase reporter gene based mammalian one-hybrid assay; assay type: cell-based
# T1 sequence (whole entry): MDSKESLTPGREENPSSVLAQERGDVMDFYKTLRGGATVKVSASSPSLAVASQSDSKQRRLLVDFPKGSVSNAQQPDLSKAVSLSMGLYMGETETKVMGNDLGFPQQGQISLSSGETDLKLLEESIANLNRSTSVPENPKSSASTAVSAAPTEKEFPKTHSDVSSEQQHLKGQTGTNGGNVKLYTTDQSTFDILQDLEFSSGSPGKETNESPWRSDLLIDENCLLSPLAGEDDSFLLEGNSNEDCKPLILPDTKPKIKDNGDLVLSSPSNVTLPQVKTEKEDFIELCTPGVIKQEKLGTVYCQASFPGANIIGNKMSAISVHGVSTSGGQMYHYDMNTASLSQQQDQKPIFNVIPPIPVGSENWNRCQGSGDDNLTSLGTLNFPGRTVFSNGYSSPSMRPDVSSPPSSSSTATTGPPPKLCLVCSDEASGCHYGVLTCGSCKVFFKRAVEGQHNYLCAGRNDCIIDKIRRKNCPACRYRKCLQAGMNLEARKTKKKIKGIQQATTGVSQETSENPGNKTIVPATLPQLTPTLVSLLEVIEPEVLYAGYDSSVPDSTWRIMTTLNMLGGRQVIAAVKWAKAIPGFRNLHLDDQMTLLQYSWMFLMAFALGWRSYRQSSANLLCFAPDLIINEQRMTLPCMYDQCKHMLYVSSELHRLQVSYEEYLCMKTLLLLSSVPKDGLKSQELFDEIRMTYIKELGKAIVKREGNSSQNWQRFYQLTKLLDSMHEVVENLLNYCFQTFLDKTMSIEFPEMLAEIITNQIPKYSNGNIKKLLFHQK
# [3] = target: Retinoic acid receptor RXR-alpha/oxysterols receptor LXR-alpha (Homo sapiens) (UniProt P19793+Q13133); experiment: Antagonist activity against RXRalpha/LXRalpha ligand binding domain (unknown origin) expressed in human HEK293T cells assessed as inhibition of 9-cis-RA/T09-induced receptor transactivation at 2 and 10 uM after 18 hrs by luciferase reporter gene based mammalian one-hybrid assay; assay type: cell-based; conditions: HEK-293T
# [4] = target: T2, Retinoic acid receptor RXR-beta (Homo sapiens) (UniProt P28702); experiment: Antagonist activity against RXRbeta ligand binding domain (unknown origin) expressed in human HEK293T cells assessed as inhibition of 9-cis-RA-induced receptor transactivation at 2 and 10 uM after 18 hrs by luciferase reporter gene based mammalian one-hybrid assay; assay type: cell-based; conditions: HEK-293T
# T2 sequence (whole entry): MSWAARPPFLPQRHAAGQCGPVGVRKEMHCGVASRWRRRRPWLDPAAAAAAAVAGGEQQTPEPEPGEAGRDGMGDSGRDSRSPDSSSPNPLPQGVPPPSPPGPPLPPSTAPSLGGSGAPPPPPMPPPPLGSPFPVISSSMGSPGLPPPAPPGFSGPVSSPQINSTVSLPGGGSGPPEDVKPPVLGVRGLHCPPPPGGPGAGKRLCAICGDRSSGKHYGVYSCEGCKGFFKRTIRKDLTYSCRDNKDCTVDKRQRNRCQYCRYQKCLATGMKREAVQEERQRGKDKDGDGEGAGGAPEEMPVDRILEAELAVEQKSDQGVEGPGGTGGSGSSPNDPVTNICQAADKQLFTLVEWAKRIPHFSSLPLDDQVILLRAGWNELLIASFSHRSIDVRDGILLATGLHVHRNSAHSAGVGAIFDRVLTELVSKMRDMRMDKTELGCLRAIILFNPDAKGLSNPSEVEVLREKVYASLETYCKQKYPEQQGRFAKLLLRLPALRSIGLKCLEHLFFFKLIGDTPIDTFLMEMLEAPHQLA
# [5] = target: T3, Retinoic acid receptor RXR-alpha (Homo sapiens) (UniProt P19793); experiment: Antagonist activity against RXRalpha in TNFalpha-stimulated human A549 cells assessed as inhibition of AKT phosphorylation at 5 and 10 uM pre-treated for 24 hrs before TNFalpha addition by Western blotting method; assay type: cell-based
# T3 sequence (whole entry): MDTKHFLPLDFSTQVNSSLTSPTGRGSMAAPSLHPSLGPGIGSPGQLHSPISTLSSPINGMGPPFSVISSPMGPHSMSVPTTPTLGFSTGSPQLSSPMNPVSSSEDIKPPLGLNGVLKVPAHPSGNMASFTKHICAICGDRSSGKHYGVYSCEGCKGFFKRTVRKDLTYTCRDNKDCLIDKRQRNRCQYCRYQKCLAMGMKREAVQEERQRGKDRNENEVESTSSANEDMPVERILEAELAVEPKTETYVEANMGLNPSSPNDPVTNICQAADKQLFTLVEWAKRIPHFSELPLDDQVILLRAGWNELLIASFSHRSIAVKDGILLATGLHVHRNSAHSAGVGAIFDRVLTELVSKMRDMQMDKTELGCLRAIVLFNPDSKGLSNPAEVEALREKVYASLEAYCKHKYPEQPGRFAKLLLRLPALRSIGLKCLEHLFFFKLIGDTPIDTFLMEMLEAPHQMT
# How it was run: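 A549 or HepG2 cells were exposed to compound for 24 h, then with or without TNFα (20 ng/mL) for 30 min more. Lysates were immunoblotted for AKT activation. One of three to five similar experiments shown.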
compound,measurement,setting,value
Cc1cc(=O)oc2c(/C=N/NC(=O)CSc3nc4ccccc4s3)c(O)ccc12,Activity,[1],inactive
same,inhibition,[2],inactive
same,inhibition,[3],inactive
same,inhibition,[4],Active
same,inhibition,[5],Active

# Reference: ChEMBL document CHEMBL3352174, “Identification of a New RXRα Antagonist Targeting the Coregulator-Binding Site” (ACS Med Chem Lett, 2014)
